Laboratory results from ChEMBL document CHEMBL1131145, “Halogenated chalcones with high-affinity binding to P-glycoprotein: potential modulators of multidrug resistance” (J Med Chem, 1998).

Key:
[1] = The dissociation constant was measured as binding affinity to P-Glycoprotein C-terminal cytosolic domain using the grafit program.
Method in brief: (§1)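 Tryptophan fluorescence excited at 295 nm, emission scanned 310–380 nm and integrated after buffer Raman subtraction. Chalcone titrated in successive additions up to 20 µM. Quenching corrected for inner-filter effect using N-acetyltryptophanamide. KD and ΔFmax obtained by curve fitting.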

[2] = The maximal fluorescence quenching was determined using the Grafit program.; method in brief: as §1

| SMILES | Kd [1] [nM] | maximal fluorescence quenching [2] [%] |
| --- | --- | --- |
| O=C(/C=C/c1ccc(I)cc1)c1c(O)cc(O)cc1O | 250 | 86.6 |
| O=C(/C=C/c1ccccc1)c1c(O)cc(O)cc1O [2',4',6-TRIHYDROXYCHALCONE] | – | 87.8 |
| O=C(/C=C/c1ccc(O)cc1)c1c(O)cc(O)cc1O [4,2',4',6'-TETRAHYDROXYCHALCONE] | 4800 | 86.8 |
| O=C(/C=C/c1ccc(Br)cc1)c1c(O)cc(O)cc1O [4-BROMO-2',4',6'-TRIHYDROXYCHALCONE] | 570 | 88.7 |
| O=C(/C=C/c1ccc(Cl)cc1)c1c(O)cc(O)cc1O [4-CHLORO-2',4',6'-TRIHYDROXYCHALCONE] | 1300 | 80.1 |
| O=C(/C=C/c1ccc(F)cc1)c1c(O)cc(O)cc1O [4-FLUORO-2',4',6'-TRIHYDROXYCHALCONE] | 3600 | 88.1 |
| COc1ccc(/C=C/C(=O)c2c(O)cc(O)cc2O)cc1 [4-METHOXYL-2',4',6'-TRIHYDROXYCHALCONE] | 2300 | 85.5 |
